Screens deposited in PubChem by several laboratories.
PP5 primary: PP5 (human) phosphatase inhibition | purified PP5c, OMFP substrate fluorescence | 320,000 tested, 0.18% active | inhibition, % at 6.7 µM;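 active = inhibition above the campaign's mean inhibition across all tested compounds plus 3 SD, cut at about 9.5% in these data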;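 note: 0% = DMSO only and 100% = 100 µM cantharidin control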
Target sequence (P53041 whole entry, looked up): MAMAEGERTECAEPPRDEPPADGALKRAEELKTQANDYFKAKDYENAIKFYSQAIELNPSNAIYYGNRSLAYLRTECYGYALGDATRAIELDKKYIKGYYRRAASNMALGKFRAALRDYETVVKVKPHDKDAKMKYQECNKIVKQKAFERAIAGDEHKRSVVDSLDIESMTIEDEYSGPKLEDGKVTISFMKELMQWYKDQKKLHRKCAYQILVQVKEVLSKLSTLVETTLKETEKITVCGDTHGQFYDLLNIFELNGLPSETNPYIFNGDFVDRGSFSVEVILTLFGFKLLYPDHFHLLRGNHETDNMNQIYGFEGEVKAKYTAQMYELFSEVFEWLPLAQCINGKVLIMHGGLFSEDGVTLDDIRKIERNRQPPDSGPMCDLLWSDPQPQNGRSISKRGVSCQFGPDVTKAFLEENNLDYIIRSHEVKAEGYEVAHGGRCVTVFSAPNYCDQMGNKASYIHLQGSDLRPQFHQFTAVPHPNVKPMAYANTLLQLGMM
LMPTP block: blocks human LMPTP phosphatase; recombinant LMPTP-A, OMFP fluorogenic substrate, fluorescence intensity; inhibition, % at 20 µM; P24666; 360,000 tested, 0.22% active;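 active = compounds that cut the enzyme signal by at least half of the control window in the single-dose screen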;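 note: plate controls were DMSO wells with enzyme plus substrate for no effect and substrate without enzyme for full effect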
Target sequence (P24666 whole entry, looked up): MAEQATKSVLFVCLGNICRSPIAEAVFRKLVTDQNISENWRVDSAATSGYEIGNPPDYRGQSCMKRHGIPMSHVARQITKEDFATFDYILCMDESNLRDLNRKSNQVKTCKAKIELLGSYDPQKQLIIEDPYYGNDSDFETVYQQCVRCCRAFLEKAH
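Buffer or medium: Bis-Tris pH 6.0, DTT, detergent; Assay system: LMPTP-A enzyme; Quantity: 0.625 nM enzyme; Detection: endpoint fluorescence intensity; Times: 50 min dark incubation at room temperature; Controls: substrate-only low control, DMSO enzyme-plus-substrate high control; Doses: single 20 µM dose; Read-out: percent inhibition versus substrate-only and uninhibited controls; Reagent: 400 µM OMFP.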
STEP block: blocks human striatal-enriched tyrosine phosphatase | P54829 | recombinant STEP, OMFP fluorogenic substrate, fluorescence | inhibition, % at 20 µM | 360,000 tested, 0.25% active | AID 588621;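 active = inhibition at 20 µM, scaled per plate between control wells, above about 37%, limit read from the data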;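 note: 0% = DMSO with enzyme and substrate and 100% = substrate only without enzyme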
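Test system: STEP tyrosine phosphatase / Reagent: OMFP at 25 µM / Doses: 20 µM, 1% DMSO / Read-out: percent inhibition scaled to no-enzyme and uninhibited-enzyme controls, plate-pattern corrected / Detection: FITC-channel fluorescence of OMFP product / Medium: Bis-Tris buffer pH 6.0, 2.5 mM DTT, 0.005% Tween 20 / Schedule: 20 min at room temperature, dark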
PP1 counter: counter-screen for PP5 inhibitors: inhibitors of human PP1-alpha. P62136. inhibition, % at 6.7 µM. purified PP1alpha, OMFP fluorescence. 320,000 tested, 0.9% active;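 active = inhibition above the mean inhibition of all tested compounds plus 3 SD, computed separately for each screening campaign, cut at about 15% in these data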
Scp1 inh: Scp-1 (human) phosphatase inhibition | 340,000 tested, 0.88% active | Recombinant Scp1, phosphopeptide, malachite green phosphate absorbance | Q9GZU7 | inhibition, % at 20 µM;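 active = inhibition above about 50% at 20 µM, limit read from the data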;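 note: plate controls were DMSO wells with enzyme for no effect and wells lacking enzyme for full effect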
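Material: truncated SCP-1 phosphatase (76-261aa) / Buffer or medium: 50 mM Tris acetate pH 5.5, 0.005% Tween-20, 10 mM MgCl2 / Compound dosing: one concentration, 20 µM, with 1.0% DMSO / Incubation: 45 min room-temperature reaction, 5 min colour, 30 min stabiliser / Detection: colorimetric free-phosphate detection, absorbance 630 nm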
STEP inh conf: confirmation of human STEP phosphatase inhibitors; shares compounds with STEP block; recombinant STEP, OMFP fluorogenic substrate, fluorescence; inhibition, % at 20 µM; 520 tested, 32% active; call rule not given here;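 note: 0% = enzyme with substrate plus DMSO and 100% = substrate without enzyme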
The depositor's hits bear a star; . = not tested or not shown. In the library only some 1.9% were active in any assay of this set; here they are far more common.

SMILES	PP5 primary	LMPTP block	STEP block	PP1 counter	Scp1 inh	STEP inh conf
O=C(CC1S/C(=N/N=C/c2c[nH]c3ccccc23)NC1=O)Nc1ccccc1 (stereo not drawn)	0	0	-3	5	-4	.
O=C(NC1CCCc2ccccc21)C1CCN(S(=O)(=O)c2cccc(C(F)(F)F)c2)CC1 (stereo not drawn)	-2	0	4	-4	20	.
O=C(NCc1ccc2c(c1)OCO2)c1ccc2snnc2c1	-2	1	0	0	4	.
COc1ccc(Cl)cc1NC(=S)N(CCCN1CCOCC1)Cc1cn(C)c2ccccc12	5	-4	94*	4	-2	48*
Cc1cc(C2=NNC(=NC3CC3)SC2)c(C)n1-c1c(C)n(C)n(-c2ccccc2)c1=O	1	-1	0	1	-3	.
COc1cccc(NC(=O)Cc2cn(C)c3ccccc23)c1	1	2	50*	2	-7	34
CC(NC(=O)/C(C#N)=C/c1cn[nH]c1-c1ccccc1)c1ccccc1 (stereo not drawn)	1	0	2	5	-7	.
COc1ccccc1Nc1ccc([N+](=O)[O-])cc1N	1	3	47*	0	4	40*
CC(C)(C)c1ccc(C(=O)CC(Sc2ccc(Cl)cc2)C(=O)O)cc1 (stereo not drawn)	4	0	-4	7	-8	.
O=C(Nc1nc(-c2ccc3c(c2)Cc2ccccc2-3)cs1)c1ccccc1	3	-1	47*	-1	-2	2
Cc1csc(=O)n1CCC(=O)OCC(=O)NNC(=O)c1ccc(Cl)cc1	.	0	49*	.	4	2
CCOc1cc(C(=O)NCCC(=O)N2CCC3(CC2)NCCc2[nH]cnc23)cc(OCC)c1OCC	2	-2	45*	-2	-6	3
O=C(Nc1nnc(-c2ccccc2)o1)C1CCCCC1	0	-1	-2	-1	-9	.
S=C(NCCCN1CCOCC1)Nc1ccc(Cl)cc1Cl	2	-8	42*	-1	-13	9
COc1ccc(NC(=S)N(CCCN2CCC(C)CC2)Cc2cccs2)cc1Cl	-2	0	56*	-1	-4	27*
O=C(O)CSc1nc2sc3c(c2c(=O)n1Cc1ccccc1)CCCCC3	0	1	2	6	-16	.
Cc1cc(Nc2ccccc2)nc(NCc2ccccc2)n1	5	15	2	9	1	.
O=S(=O)(CCS(=O)(=O)c1ccccc1)c1ccccc1	.	-1	1	.	-10	.
O=C(NCCC(=O)N1CCN(c2ccccc2O)CC1)c1ccc(Cl)cc1	0	1	1	0	-3	.
CCN1CCN(C(=S)c2ccc(-c3ccccc3)cc2)CC1	-1	-1	42*	2	-1	25
Cc1cc(C)n(-c2nc(NC(C)C)nc(NC(C)C)n2)n1	0	0	2	3	-10	.
O=C(N/N=C\c1ccc(Cl)s1)c1ccc(Cn2cccn2)o1	-4	0	0	0	-2	.
COC(=O)CCC(=O)OC1(C)C(=O)C2=CN(CCCOC(C)C)C(c3ccc(OC)cc3)=CC2=C(Br)C1=O (stereo not drawn)	-1	6	1	13	6	.
CCN1CCN(C(=S)c2ccc(OCC(=O)NCc3ccccc3)cc2)CC1	-3	-2	64*	-3	-5	25*
Cc1ccc(NC(=S)NCC2CCN(C(C)c3ccccc3)C2)cc1 (stereo not drawn)	-1	1	47*	-5	-10	10
SMILES	PP5 primary	LMPTP block	STEP block	PP1 counter	Scp1 inh	STEP inh conf
CCC(CC)c1nnc(NC(=O)c2cc(C(=O)OC)cc([N+](=O)[O-])c2)s1	0	1	97*	-2	-9	69*
COc1cc(C(=O)NNC(=O)C2CC=CCC2C(=O)O)cc(OC)c1OC (stereo not drawn)	-1	1	119*	0	-5	10
N#Cc1ccc(C(=O)N2CCC3CC2c2cc(-c4ccccc4)ccc23)cc1 (stereo not drawn)	.	2	70*	.	-8	21
Cn1c2c(c3ccccc31)CCN(CCCCN1CCN(c3ccccc3)CC1)C2=O	.	4	0	.	7	.
NC(=S)N/N=C/c1ccccc1OC(=O)c1cc2ccccc2oc1=O	0	-1	0	-2	0	.
COc1cc(/C=C2/SC(=S)N(CC(=O)O)C2=O)ccc1OCC(=O)Nc1ccc(C)c(C)c1	3	-1	91*	-1	.	56*
Cc1ccc(C(=O)n2c(-c3ccccc3)cnc2SCC(=O)Nc2ccccc2)cc1	2	2	73*	-1	0	2
CCOc1ccc(C(=O)Nc2nc(C)c(C(=O)OC)s2)cc1	0	42	79*	2	40	17
COC(=O)c1ccccc1CSc1nsc(/C=C/N(C)C)c1C#N	2	4	86*	11	-10	103*
Cc1ccc(C(=S)N2CCN(Cc3ccccc3)CC2)cc1	4	1	87*	0	2	34
Cc1cccc(NC(=O)c2cc3c(=O)n4ccccc4nc3s2)c1	0	8	84*	0	7	0
CCOC(=O)C1=CN(Cc2cccc(F)c2)S(=O)(=O)N(C)C1CCc1ccccc1 (stereo not drawn)	.	2	2	.	15	.
COc1ccc(NC(=S)NCCN2CCC(C)CC2)cc1Cl	0	-1	90*	-3	-4	79*
COC(=O)CCC(=O)OC1(C)C(=O)C2=CN(CCc3c[nH]c4ccccc34)C(c3ccc(OC)cc3)=CC2=C(Br)C1=O (stereo not drawn)	3	5	2	9	-4	.
Cc1ccc(NC(=O)C(c2ccccc2)N2CCN(CC(=O)N3CCOCC3)CC2)cc1Cl (stereo not drawn)	1	7	46*	-3	48	-10
COc1cccc(C2C3=C(N=c4s/c(=C\c5cccc(O)c5)c(=O)n42)c2ccccc2CC3)c1OC (stereo not drawn)	4	4	-1	1	-5	.
Cc1cc(C)c(NC(=S)NCC2CCN(C(C)c3ccccc3)C2)c(C)c1 (stereo not drawn)	-2	1	95*	-3	-8	83*
COc1cc(Cl)ccc1NC(=S)N(CCCN1CCOCC1)Cc1cn(C)c2ccccc12	2	-1	91*	3	-6	49*
COc1ccc(NC(=S)NCCCN2CCCC2)cc1Cl	0	-2	90*	8	-17	41*
CCOc1ccc(Br)cc1C(=O)N/N=C/c1ccccn1	0	-1	-2	-2	-6	.
Cc1sc2nc(CSC(C)C(=O)Nc3ccc(Cl)cn3)[nH]c(=O)c2c1C (stereo not drawn)	0	-2	79*	-3	2	60*
O=C(N/N=C/c1ccc([N+](=O)[O-])o1)C(=O)Nc1ccc(C(=O)O)cc1	-1	4	1	-5	9	.
CCOc1cc(/C=C(\C#N)C(=O)Nc2ccccc2C(=O)O)ccc1OC(=O)c1ccc(C)cc1	6	0	58*	-3	41	4
COCCn1c(SCC(=O)Nc2ccc3[nH]c(=O)[nH]c3c2)nc2ccccc2c1=O	-1	-2	38*	-2	-16	3
C=CCN1c2ccccc2[C@]23C[C@@H](C(=O)OC)N(C(=O)C4CCC4)C2=NC(C(=O)OC)=C(C(=O)OC)[C@H]13	3	2	0	-3	-6	.
